Key:
[1] = molecular target: T1, SUMO-activating enzyme 1/2 (SAE 1/2, SUMO E1) (Homo sapiens, UniProt Q9UBT2); assay: E1-SUMO-1 thioester formation gel assay with fluorescent SUMO-1; assay type: biochemical
T1 sequence (Q9UBT2 1-640): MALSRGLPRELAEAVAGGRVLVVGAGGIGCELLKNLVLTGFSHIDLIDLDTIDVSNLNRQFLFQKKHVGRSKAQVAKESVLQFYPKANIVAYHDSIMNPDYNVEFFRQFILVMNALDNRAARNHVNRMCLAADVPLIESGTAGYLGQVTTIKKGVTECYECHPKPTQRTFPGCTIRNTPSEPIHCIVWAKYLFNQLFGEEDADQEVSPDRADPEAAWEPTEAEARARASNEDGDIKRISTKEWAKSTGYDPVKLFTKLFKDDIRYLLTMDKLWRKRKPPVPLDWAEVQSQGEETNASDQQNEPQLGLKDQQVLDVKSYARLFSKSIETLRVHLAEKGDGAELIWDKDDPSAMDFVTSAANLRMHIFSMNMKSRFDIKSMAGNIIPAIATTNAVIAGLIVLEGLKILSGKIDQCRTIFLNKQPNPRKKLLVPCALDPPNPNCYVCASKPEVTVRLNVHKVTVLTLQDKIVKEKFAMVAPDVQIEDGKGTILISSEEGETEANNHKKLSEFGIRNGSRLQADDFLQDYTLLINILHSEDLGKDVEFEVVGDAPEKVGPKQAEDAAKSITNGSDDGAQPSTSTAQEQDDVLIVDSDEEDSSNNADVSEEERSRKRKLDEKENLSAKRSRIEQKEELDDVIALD
T1 sequence (Q9UBE0 1-346 partner): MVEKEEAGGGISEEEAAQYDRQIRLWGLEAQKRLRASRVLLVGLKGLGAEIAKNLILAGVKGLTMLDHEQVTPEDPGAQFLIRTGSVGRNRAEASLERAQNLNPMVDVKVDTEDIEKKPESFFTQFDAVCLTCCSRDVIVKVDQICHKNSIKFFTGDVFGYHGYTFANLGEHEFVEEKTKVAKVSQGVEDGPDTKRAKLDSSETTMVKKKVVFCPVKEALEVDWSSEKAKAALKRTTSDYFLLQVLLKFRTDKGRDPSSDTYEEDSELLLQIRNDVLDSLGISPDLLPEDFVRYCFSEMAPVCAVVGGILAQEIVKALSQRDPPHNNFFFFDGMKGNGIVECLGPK

UBC9 (SUMO E2 enzyme) = UBC9 (SUMO E2 enzyme) (Homo sapiens, UniProt P63279); assay: reconstituted sumoylation cascade, electrophoretic mobility shift IC50; assay type: biochemical
UBC9 (SUMO E2 enzyme), sequence (P63279 2-158): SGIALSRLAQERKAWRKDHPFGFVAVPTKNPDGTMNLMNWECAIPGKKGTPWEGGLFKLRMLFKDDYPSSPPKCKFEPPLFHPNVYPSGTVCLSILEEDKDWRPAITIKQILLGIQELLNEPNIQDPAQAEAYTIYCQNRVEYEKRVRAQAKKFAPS
UBC9 (SUMO E2 enzyme), sequence (P63165 2-97 partner): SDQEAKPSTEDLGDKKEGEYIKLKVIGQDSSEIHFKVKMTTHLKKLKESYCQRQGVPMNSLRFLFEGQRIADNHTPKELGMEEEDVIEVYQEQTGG
Method in brief: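 Reconstituted cascade in 50 mM Tris pH 9.0 with 5 mM MgCl2 and 1 mM DTT. Contains SUMO E1 0.1 µM, His-tagged SUMO-1 1.4 µM, UBC9 0.25 µM and a 5-FAM-labelled peptide substrate at 1.0 µM. Started with ATP (final 2 mM), run with test compound at varying concentrations for 90 min at room temperature, then EDTA-quenched. Conversion read by microfluidic mobility shift. IC50 from the mean of three replicates.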

SMILES	IC50 [1] [µM]	IC50 (UBC9 (SUMO E2 enzyme)) [µM]
CCCCCC/C=C\CCCCCCCc1cccc(O)c1C(=O)O [ginkgolic acid]	9.1	–
O=c1cc(-c2ccc(O)c(O)c2O)oc2ccccc12 [2-D08, 2’,3’,4’-trihydroxyflavone]	–	6 ± 1.3

From publication PMC3711074 (Chemistry & biology, 2013)
